Screening results as filed in PubChem.
Compounds with a hit are over-represented: about 4.1% of the library has one in this group of screens.
KCNK9 block: blocks the human KCNK9 two-pore domain potassium channel; Q9NPC2; HEK293 KCNK9, FluxOR thallium flux fluorescence; stronger effect = lower value; B-score at 10 µM; 1.2% of 310,000 active;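 active = ratio B-score over 3 SD below the library mean, with starting fluorescence within 5 SD of its mean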;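 also: negative B-score means less thallium flux so channel inhibition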
Target sequence (Q9NPC2 whole entry, looked up, the tested form may be a part): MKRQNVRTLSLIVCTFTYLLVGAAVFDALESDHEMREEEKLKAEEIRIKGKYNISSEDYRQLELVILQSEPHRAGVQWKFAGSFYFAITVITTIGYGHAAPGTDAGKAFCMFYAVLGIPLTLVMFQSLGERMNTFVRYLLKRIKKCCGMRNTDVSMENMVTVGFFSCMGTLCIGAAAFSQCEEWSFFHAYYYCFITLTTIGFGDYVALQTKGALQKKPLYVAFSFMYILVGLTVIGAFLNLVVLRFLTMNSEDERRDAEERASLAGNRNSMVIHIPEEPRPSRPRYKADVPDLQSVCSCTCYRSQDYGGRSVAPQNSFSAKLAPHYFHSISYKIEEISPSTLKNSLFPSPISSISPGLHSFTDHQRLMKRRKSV
KCNQ1 pot: human KCNQ1 channel potentiation or activation; P51787; CHO-K1 KCNQ1, thallium flux FluxOR fluorescence; stronger effect = higher value; B-score at 10 µM; 0.35% of 310,000 active; AID 2648;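 active = fluorescence ratio B-score, a plate-corrected score, at least three library SD, with initial intensity B-score within 5 SD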
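Material: CHO-K1 cells stably expressing KCNQ1. Medium: assay buffer for compound exposure, DMSO matched across wells. Reagent: K+/Tl+ depolarizing stimulus. Compound dosing: single-concentration screen. Times: 37 °C overnight plating, 90-min dark dye load, 20-min compound pretreatment. Technique: FluxOR Tl+ flux fluorescence.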
Cl transport mod: modulates chloride dependent transport by human KCC2. Q9H2X9. KCC2 cells, thallium flux FluoZin-2 fluorescence. B-score of Tl+ flux slope (higher = more flux/activation; lower = inhibition) at 10 µM. 2.2% of 190,000 active;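 active = thallium flux slope and its plate-corrected score both differing from the plate sample mean at a set confidence after two filtering rounds, in either direction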;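 also: slope of fluorescence scaled to starting intensity during 10 to 20 s after thallium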
KCNK3 inh: human KCNK3 channel inhibition, primary screen; AID 602410; 0.84% of 340,000 active; CHO-KCNK3 thallium flux, FluxOR fluorescence; stronger effect = lower value; B-score at 10 µM;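 active = B-score under library mean minus 4 SD, starting fluorescence ratio at most library mean plus 5 SD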;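 also: more negative B-score means stronger inhibition of thallium flux through KCNK3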
Target sequence (O14649 whole entry, looked up): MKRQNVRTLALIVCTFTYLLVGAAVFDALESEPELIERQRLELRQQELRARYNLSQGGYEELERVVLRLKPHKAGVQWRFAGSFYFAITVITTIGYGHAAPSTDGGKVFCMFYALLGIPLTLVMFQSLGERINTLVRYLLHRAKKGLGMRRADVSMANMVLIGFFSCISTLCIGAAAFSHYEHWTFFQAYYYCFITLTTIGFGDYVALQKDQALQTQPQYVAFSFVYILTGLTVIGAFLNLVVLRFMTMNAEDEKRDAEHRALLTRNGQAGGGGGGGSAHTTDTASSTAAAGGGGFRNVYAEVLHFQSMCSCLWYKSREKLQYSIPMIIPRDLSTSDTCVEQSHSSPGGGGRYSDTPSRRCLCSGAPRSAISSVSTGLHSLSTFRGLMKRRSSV
KCNQ1 block: inhibitors of human KCNQ1 potassium channel; CHO-K1 KCNQ1, FluxOR thallium flux fluorescence; stronger effect = higher value; B-score at 10 µM; 1.3% of 310,000 active;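 active = compounds whose thallium flux B-score, printed positive for inhibition, exceeds three library SD while starting fluorescence stays within three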;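 also: channel opened by potassium depolarization with thallium stimulus after 20 min compound exposure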
hERG rescue: compounds protecting human hERG from proarrhythmic drug block; Q12809; CHO-hERG, FluxOR thallium flux, dofetilide IC70 present; activation (rescue from dofetilide block), less the hit threshold, % at 10 µM; 0.51% of 310,000 active; AID 1511;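 active = activation above the mean of controls blocked by dofetilide plus 5 SD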;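 also: thallium influx through hERG after potassium depolarization seen as dye fluorescence rise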
KCC2 sec1: KCC2 (human) modulation, secondary assay | shares compounds with Cl transport mod | 15% of 3,700 active | normalised thallium flux (F/F0 slope) at 10 µM | HEK293-KCC2, thallium flux, FluoZin2 fluorescence; stronger effect = higher value;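 active = thallium flux slope above the same plate's solvent-only control mean plus 3 SD; inconclusive = the two replicate wells disagree; inactive = no significant difference from solvent-only control wells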
KCC2 bumet counter: bumetanide-insensitive thallium flux in KCC2 cells with ouabain, counter-screen; shares compounds with Cl transport mod; HEK293-KCC2 + bumetanide/ouabain, thallium flux FluoZin2; stronger effect = higher value; normalized thallium flux at 10 µM; 49% of 3,700 active;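 active = thallium entry rate above the same plate's blocked-transporter control wells by more than 3 SD; inconclusive = the two repeat wells disagree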;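 also: raw slope of fluorescence over initial fluorescence between 10 and 20 s after thallium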
KCC2 secondary2: confirmation of human KCC2 transport modulators; HEK293-KCC2, thallium flux FluoZin2 fluorescence; actives lie on both sides; F/F0 rise rate, 10–20 s post-thallium; AID 1715; shares compounds with Cl transport mod; 23% of 3,700 active; normalized thallium flux at 10 µM;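 active = thallium flux slope more than 3 SD above or below the plate's solvent-only control mean, mostly below; inconclusive = the two repeat wells disagreed; inactive = no significant shift from solvent-only controls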
HEK293 Tl flux: counter-screen for KCC2 modulators: effect in parental HEK293 cells. shares compounds with Cl transport mod. thallium flux FluoZin2, ouabain; baseline-ratio fluorescence slope, 10–20 s after thallium. thallium flux rate (normalised fluorescence) at 10 µM. 46% of 3,700 active. AID 1716;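 active = thallium flux rate significantly above the same plate's solvent-only control wells, beyond their mean plus 3 SD; inconclusive = the two replicate wells gave conflicting results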
KCC2 retest ouab: confirmation of human KCC2 modulators with ouabain; raw Tl+ flux slope (below DMSO = inhibition, above = activation) at 10 µM; HEK293-KCC2, thallium flux FluoZin2 fluorescence; bidirectional: low = inhibitor, high = activator; 48% of 3,700 active; shares compounds with Cl transport mod;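 active = thallium flux slope beyond 3 SD from same-plate DMSO control mean in most replicates, usually higher, sometimes lower; inconclusive = repeat tests gave conflicting results; inactive = no significant difference from controls in most replicates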;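 also: slope of initial-normalized fluorescence between seconds 10 and 20 after thallium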
HEK counter2: parental HEK flux effect, counter-screen 2. shares compounds with Cl transport mod. HEK293 parental, thallium flux FluoZin-2 fluorescence slope. thallium flux slope at 10 µM. 33% of 3,700 active. AID 1718;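 active = thallium flux slope above the same plate's solvent-control mean plus 3 SD in both duplicate wells; inconclusive = duplicate wells that disagreed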;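 also: run without ouabain in cells lacking the KCC2 cotransporter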
Of the large screens only hits and unclear results are named; the others gave an inactive call (follow-up assays come after a bar, where shown); ! = not active in a repeat.

Cc1ccc2nc(N/C(=N/S(=O)(=O)c3ccc(F)cc3F)c3ccccc3)sc2c1	Cl transport mod 21 | KCC2 sec1 inactive | KCC2 bumet counter 0.0094 | KCC2 secondary2 inactive | HEK293 Tl flux 0.0096 | KCC2 retest ouab inactive | HEK counter2 inconclusive
N#CC1=C(SCC(=O)NC2CC2)NC(=O)C(C#N)C12CCCCC2 (stereo not given)	none (no result: Cl transport mod)
O=C(CO/N=C/c1c(Cl)cccc1Cl)NNC(=O)c1ccc(Cl)cc1	Cl transport mod 6.66 | KCC2 sec1 inactive | KCC2 bumet counter 0.0125 | KCC2 secondary2 inactive | HEK293 Tl flux inconclusive | KCC2 retest ouab inactive | HEK counter2 inactive
O=C(Nc1nc(-c2ccncc2)cs1)c1ccco1	none (no result: Cl transport mod) | KCC2 sec1 inactive | KCC2 bumet counter inactive | KCC2 secondary2 inactive | HEK293 Tl flux inactive | KCC2 retest ouab inactive | HEK counter2 inactive
O=C(CN(C(=O)c1csnn1)c1ccc(F)c(Cl)c1)NCc1ccc2c(c1)OCO2	none (no result: Cl transport mod)
O=C(Cn1c(=O)oc2cc(S(=O)(=O)N3CCCCCC3)ccc21)NC1CCCCC1	none
S=c1[nH]c2cc3ccccc3cc2[nH]1	Cl transport mod 3.26! | KCC2 sec1 inactive | KCC2 bumet counter 0.00763 | KCC2 secondary2 inconclusive | HEK293 Tl flux 0.00906 | KCC2 retest ouab inactive | HEK counter2 inconclusive
O=[N+]([O-])c1ccccc1S(=O)(=O)Nc1ccc(-c2ccc3nncn3n2)cc1	none (no result: Cl transport mod)
Cc1ccc(/C=N/n2c(-c3ccc(Cl)cc3)n[nH]c2=S)o1	Cl transport mod 7.94 | KCC2 sec1 0.0157 | KCC2 bumet counter 0.0349 | KCC2 secondary2 inactive | HEK293 Tl flux 0.0115 | KCC2 retest ouab inactive | HEK counter2 inconclusive
O=[N+]([O-])c1ccc(O)c(/C=N/n2cnc3ccccc32)c1	Cl transport mod -4.52 | KCC2 sec1 inactive | KCC2 bumet counter inactive | KCC2 secondary2 0.0215 | HEK293 Tl flux 0.00606 | KCC2 retest ouab 0.0132 | HEK counter2 inconclusive
Cn1cnc2cc(OC(=O)c3ccccc3)ccc21	none (no result: Cl transport mod) | KCC2 sec1 inactive | KCC2 bumet counter inactive | KCC2 secondary2 inactive | HEK293 Tl flux inactive | KCC2 retest ouab inactive | HEK counter2 inconclusive
NS(=O)(=O)c1ccc(CCNC(=O)CCc2nc3sc4c(c3c(=O)[nH]2)CCCC4)cc1	none (no result: Cl transport mod)
O=C(CCN1CCC(c2ccccc2)C1)c1ccccc1 (stereo not given)	none
COc1ccccc1N1CCN(C(=O)Nc2ccc(F)c(Cl)c2)CC1	none
CCN1CCN(c2ccc(S(=O)(=O)N3CCOCC3)cc2NC(=O)c2ccc(F)cc2Cl)CC1	none (no result: Cl transport mod)
Cc1nc2c(-c3ccccc3)c[nH]n2c(=O)c1Cc1ccccc1	Cl transport mod 16.3 | KCC2 sec1 inactive | KCC2 bumet counter 0.025 | KCC2 secondary2 inactive | HEK293 Tl flux 0.02 | KCC2 retest ouab 0.0296 | HEK counter2 0.0194
Cc1ccc(NC(=O)c2ccccc2NS(=O)(=O)c2ccc(Cl)s2)cc1	KCNK9 block -7.52, Cl transport mod -3.71 | KCC2 sec1 inactive | KCC2 bumet counter inconclusive | KCC2 secondary2 0.022 | HEK293 Tl flux inactive | KCC2 retest ouab inconclusive | HEK counter2 inactive
COc1ccc(CC(=O)Nc2ccc(C(=O)Nc3ccccc3C(=O)O)cc2)cc1OC	none
COc1cccc(CNC(=O)Cc2ccc(Br)cc2)c1	none
COC(=O)c1sccc1NC(=O)Nc1ccc(C)c(C)c1	none (no result: Cl transport mod)
N#Cc1cc([N+](=O)[O-])ccc1NC(=O)CSc1n[nH]c(=O)[nH]c1=O	none (no result: KCNK9 block, KCNQ1 pot, Cl transport mod, KCNQ1 block, hERG rescue)
Cc1ccc2c(Cl)cc(Cl)c(OCC(=O)Nc3ccc(C)c(S(=O)(=O)N(C)C)c3)c2n1	Cl transport mod 4.59 (no result: KCNK3 inh) | KCC2 sec1 inactive | KCC2 bumet counter 0.0168 | KCC2 secondary2 inactive | HEK293 Tl flux 0.0157 | KCC2 retest ouab 0.0244 | HEK counter2 inactive
COC(=O)c1cc(NC(=O)c2cc(-c3ccc(Cl)cc3)oc2C(F)(F)F)ccc1N1CCOCC1	KCNQ1 block 7
C/C(=N/N1CCN(c2ccccc2)CC1)c1cccc([N+](=O)[O-])c1	none (no result: Cl transport mod)
Cc1cc(NC(=O)c2cccc(S(=O)(=O)N3CC(c4ccccc4)CC3=O)c2)no1 (stereo not given)	Cl transport mod -5.4 | KCC2 sec1 inconclusive | KCC2 bumet counter inactive | KCC2 secondary2 0.022 | HEK293 Tl flux 0.006 | KCC2 retest ouab 0.013 | HEK counter2 inconclusive
CC1CCCCN1C(=S)NC(=O)c1cccs1 (stereo not given)	Cl transport mod 36.4 | KCC2 sec1 0.0215 | KCC2 bumet counter 0.0572 | KCC2 secondary2 inactive | HEK293 Tl flux 0.0345 | KCC2 retest ouab 0.0502 | HEK counter2 0.0164
CC(C)N(Cc1nc(-c2ccccc2)no1)C(=O)CN(C)S(=O)(=O)c1ccc(Br)cc1	none | KCC2 sec1 inactive | KCC2 bumet counter inactive | KCC2 secondary2 inactive | HEK293 Tl flux inactive | KCC2 retest ouab inactive | HEK counter2 inactive
COc1ccccc1C(=O)NCCC(=O)Nc1ccc(S(=O)(=O)N2CC(C)CC(C)C2)cc1 (stereo not given)	none (no result: KCNK9 block, KCNQ1 pot, Cl transport mod, KCNQ1 block, hERG rescue)
CCOC(=O)C1(CCCc2ccccc2)CCN(Cc2cnc(C)s2)CC1	Cl transport mod -4.9 | KCC2 sec1 inconclusive | KCC2 bumet counter inactive | KCC2 secondary2 inconclusive | HEK293 Tl flux inactive | KCC2 retest ouab inactive | HEK counter2 inactive
CN(Cc1nc(-c2cccs2)no1)CC(O)c1ccccc1 (stereo not given)	none (no result: Cl transport mod)
COc1ccc(N(CC(=O)Nc2ccccc2C(F)(F)F)C2=NC3CS(=O)(=O)CC3S2)cc1 (stereo not given)	none (no result: Cl transport mod)
CCc1cc(-c2n[nH]c(=S)n2CC)cs1	none
CCCC(C(=O)NC1CCCC1)N(Cc1ccc(F)cc1)C(=O)c1snc(C(N)=O)c1N (stereo not given)	none (no result: Cl transport mod)
COC(=O)C1=NN(C(=O)c2ccc(Br)cc2)C(O)(C(C)(C)C)C1 (stereo not given)	Cl transport mod 66 (no result: KCNK9 block, KCNQ1 pot, KCNQ1 block, hERG rescue) | KCC2 sec1 0.049 | KCC2 bumet counter 0.14 | KCC2 secondary2 0.046 | HEK293 Tl flux inconclusive | KCC2 retest ouab 0.1 | HEK counter2 0.021
O=C(COc1ccc(F)cc1Br)NCCCN1CCCC1=O	none (no result: KCNK9 block, KCNQ1 pot, Cl transport mod, KCNQ1 block, hERG rescue)
COc1ccc(CN2CCNC(=O)C2CC(=O)N(C)Cc2ccon2)c(OC)c1 (stereo not given)	KCNQ1 block 6
